From ChEMBL document CHEMBL4251698, “Mitigating the Metabolic Liability of Carbonyl Reduction: Novel Calpain Inhibitors with P1' Extension” (ACS Med Chem Lett, 2018)
pIC50, pKi: −log10 of the molar value.

Key:
[1] = target: T1, Calpain-1 catalytic subunit (Homo sapiens, UniProt P07384); assay: Inhibition of human erythrocyte calpain 1 using Suc-Leu-Tyr-AMC as substrate by fluorescence assay
T1 sequence (P07384 whole entry): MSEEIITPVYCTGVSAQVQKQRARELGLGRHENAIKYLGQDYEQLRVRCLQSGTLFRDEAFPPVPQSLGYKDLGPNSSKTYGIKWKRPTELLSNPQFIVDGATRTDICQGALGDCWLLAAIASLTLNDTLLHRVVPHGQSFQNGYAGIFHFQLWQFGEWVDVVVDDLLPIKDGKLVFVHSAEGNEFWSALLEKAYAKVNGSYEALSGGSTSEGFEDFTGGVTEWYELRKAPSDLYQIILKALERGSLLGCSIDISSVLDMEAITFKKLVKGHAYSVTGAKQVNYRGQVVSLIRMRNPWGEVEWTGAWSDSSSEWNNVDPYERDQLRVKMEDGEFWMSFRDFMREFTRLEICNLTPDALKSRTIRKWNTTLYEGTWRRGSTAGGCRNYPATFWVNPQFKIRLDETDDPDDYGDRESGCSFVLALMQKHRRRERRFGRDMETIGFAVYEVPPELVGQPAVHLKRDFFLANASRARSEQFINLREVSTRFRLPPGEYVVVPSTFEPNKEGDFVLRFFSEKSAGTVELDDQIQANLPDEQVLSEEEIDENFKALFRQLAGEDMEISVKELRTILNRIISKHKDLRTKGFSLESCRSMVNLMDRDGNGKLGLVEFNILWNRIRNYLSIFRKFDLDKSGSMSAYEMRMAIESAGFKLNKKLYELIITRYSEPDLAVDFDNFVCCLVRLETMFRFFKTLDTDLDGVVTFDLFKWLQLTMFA

[2] = Inhibition of calpain in rat hippocampal slices assessed as reduction in NMDA-induced intracellular spectrin cleavage; format: cell-based
Method in brief: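 Rat hippocampal slice cultures were challenged with NMDA. The read-out was prevention of intracellular spectrin cleavage, and IC50 values were derived.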

[3] = Intrinsic clearance in cynomolgus monkey liver cytosol at 0.5 uM measured after 15 mins in presence of NADPH by spectrometric method; format: ADME, subcellular, Macaca fascicularis; conditions: read-out: CLH
Method in brief: (§1)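 Test compound incubated with monkey or human liver cytosol and percent parent lost over time followed. Intrinsic clearance calculated from this depletion, in µL/min/mg; ranges adjusted to hepatic plasma flow of the species.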

[4] = Intrinsic clearance in human liver cytosol at 0.5 uM measured after 15 mins in presence of NADPH by spectrometric method; format: ADME, subcellular; conditions: read-out: CLH; method in brief: as §1
[5] = Clearance in rat hepatocytes; format: ADME, cell-based, Hepatocyte
[6] = Clearance in human hepatocytes; format: ADME, cell-based, Hepatocyte

| Compound | pKi [1] | other results |
| --- | --- | --- |
| CC(C)NC(=O)C(=O)C(Cc1ccccc1)NC(=O)c1cccnc1-n1ccc(-c2ccccc2)n1 (stereo not given) | 5.59 |  |
| O=C(NCC1CC1)C(=O)C(Cc1ccccc1)NC(=O)c1cccnc1-n1ccc(-c2ccccc2)n1 (stereo not given) | 6.26 |  |
| CC1(NC(=O)C(=O)C(Cc2ccccc2)NC(=O)c2cccnc2-n2ccc(-c3ccccc3)n2)CC1 (stereo not given) | < 5.30 |  |
| CN(C)CCONC(=O)C(=O)C(Cc1ccccc1)NC(=O)c1cccnc1-n1ccc(-c2ccccc2)n1 (stereo not given) | 5.97 |  |
| N#CCNC(=O)C(=O)C(Cc1ccccc1)NC(=O)c1cccnc1-n1ccc(-c2ccccc2)n1 (stereo not given) | 6.02 |  |
| CC(C)ONC(=O)C(=O)C(Cc1ccccc1)NC(=O)c1cccnc1-n1ccc(-c2ccccc2)n1 (stereo not given) | 6.66 |  |
| O=C(NCCc1ccccc1)C(=O)C(Cc1ccccc1)NC(=O)c1cccnc1-n1ccc(-c2ccccc2)n1 (stereo not given) | 6.48 |  |
| O=C(NC1CCC1)C(=O)C(Cc1ccccc1)NC(=O)c1cccnc1-n1ccc(-c2ccccc2)n1 (stereo not given) | 6.31 |  |
| CCNC(=O)C(=O)C(Cc1ccccc1)NC(=O)c1cccnc1-n1ccc(-c2ccccc2)n1 (stereo not given) | 6.16 |  |
| CCCNC(=O)C(=O)C(Cc1ccccc1)NC(=O)c1cccnc1-n1ccc(-c2ccccc2)n1 (stereo not given) | 6.32 |  |
| O=C(NOCCN1CCOCC1)C(=O)C(Cc1ccccc1)NC(=O)c1cccnc1-n1ccc(-c2ccccc2)n1 (stereo not given) | 6.58 |  |
| O=C(NC1CCCC1)C(=O)C(Cc1ccccc1)NC(=O)c1cccnc1-n1ccc(-c2ccccc2)n1 (stereo not given) | 5.87 |  |
| C=CCNC(=O)C(=O)C(Cc1ccccc1)NC(=O)c1cccnc1-n1ccc(-c2ccccc2)n1 (stereo not given) | 6.33 |  |
| CNC(=O)C(=O)C(Cc1ccccc1)NC(=O)c1cccnc1-n1ccc(-c2ccccc2)n1 (stereo not given) | 6.42 |  |
| O=C(NCc1nc2ccccc2o1)C(=O)C(Cc1ccccc1)NC(=O)c1cccnc1-n1ccc(-c2ccccc2)n1 (stereo not given) | 6.68 |  |

Continued, in another order:

| pKi [1] | Compound | other results |
| --- | --- | --- |
| 6.69 | O=C(NC1CC1)C(=O)C(Cc1ccccc1)NC(=O)c1cccnc1-n1ccc(-c2ccccc2)n1 (stereo not given) | pIC50 [2]: 6.12 |
| 6.96 | CCONC(=O)C(=O)C(Cc1ccccc1)NC(=O)c1cccnc1-n1ccc(-c2ccccc2)n1 (stereo not given) | microsomal CLint at […], 0.5 µM [3]: < 1 µL/min/mg; microsomal CLint at […], 0.5 µM [4]: < 1 µL/min/mg; CLH [5]: 32 µL/min/mg; CLH [6]: 10 µL/min/mg |
| 6.82 | O=C(NOC1CCC1)C(=O)C(Cc1ccccc1)NC(=O)c1cccnc1-n1ccc(-c2ccccc2)n1 (stereo not given) |  |
| 7.05 | O=C(NOCC1CC1)C(=O)C(Cc1ccccc1)NC(=O)c1cccnc1-n1ccc(-c2ccccc2)n1 (stereo not given) |  |
| 6.92 | CONC(=O)C(=O)C(Cc1ccccc1)NC(=O)c1cccnc1-n1ccc(-c2ccccc2)n1 (stereo not given) | pIC50 [2]: 5.67 |
| 7.12 | CCCONC(=O)C(=O)C(Cc1ccccc1)NC(=O)c1cccnc1-n1ccc(-c2ccccc2)n1 (stereo not given) |  |
| 6.96 | O=C(NCc1ccccc1)C(=O)C(Cc1ccccc1)NC(=O)c1cccnc1-n1ccc(-c2ccccc2)n1 (stereo not given) |  |
| 6.92 | O=C(NOC1CCCC1)C(=O)C(Cc1ccccc1)NC(=O)c1cccnc1-n1ccc(-c2ccccc2)n1 (stereo not given) |  |
| 6.73 | C=CCONC(=O)C(=O)C(Cc1ccccc1)NC(=O)c1cccnc1-n1ccc(-c2ccccc2)n1 (stereo not given) |  |
